Assay results published in ChEMBL document CHEMBL2311355, “A class of 5-nitro-2-furancarboxylamides with potent trypanocidal activity against Trypanosoma brucei in vitro” (J Med Chem, 2013).

Assays:
[1] = Selectivity index, ratio of EC50 for human HeLa cells to EC50 for bloodstream form of Trypanosoma brucei brucei 427; type: toxicity, cell-based; settings: read-out: Ratio EC50
HeLa = assay: Cytotoxicity against human HeLa cells after 65 hrs by Alamar blue assay; type: cell-based
[2] = test system: Trypanosoma brucei brucei; assay: Trypanocidal activity against bloodstream form of Trypanosoma brucei brucei 427 after 72 hrs by Alamar blue assay; type: functional, organism-based; settings: Trypanosoma brucei, 427, 72 h
Summary of the method: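 Bloodstream-form T. b. brucei strain 427 grown at 37°C in HMI9 with 10% fetal calf serum and 2.5 µg ml-1 G418, exposed to serially diluted compounds for 72 h. Viability read by Alamar Blue. Four replicates; EC50 ± standard deviation and slope factor from curve fitting.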

[3] = test system: Trypanosoma brucei rhodesiense; assay: Trypanocidal activity against Trypanosoma brucei rhodesiense Z310 after 72 hrs by Alamar blue assay; type: functional, organism-based; settings: Z310, 72 h
Summary of the method: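 T. b. rhodesiense strain Z310 cultured at 37°C in HMI9 with 10% fetal calf serum, without G418, and exposed to compounds for 72 h. Alamar Blue viability read-out. Four replicates; EC50 ± standard deviation from curve fitting.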

[4] = test system: Trypanosoma brucei brucei; assay: Ratio of nifurtimox EC50 to compound EC50 for bloodstream form of wild type Trypanosoma brucei brucei 427; type: functional
[5] = Selectivity ratio of EC50 for bloodstream form of nifurtimox-resistant Trypanosoma brucei to EC50 for bloodstream form of wild type Trypanosoma brucei brucei 427; type: functional
[6] = Selectivity ratio of EC50 for bloodstream form of N-(4-(allyloxy)-3-(trifluoromethyl)phenyl)-5-nitrofuran-2-carboxamide-resistant Trypanosoma brucei to EC50 for bloodstream form of wild type Trypanosoma brucei brucei 427; type: functional
Trypanosoma brucei [7] = assay: Trypanocidal activity against bloodstream form of N-(4-(allyloxy)-3-(trifluoromethyl)phenyl)-5-nitrofuran-2-carboxamide-resistant Trypanosoma brucei after 72 hrs by Alamar blue assay; type: functional, organism-based
Trypanosoma brucei [8] = assay: Trypanocidal activity against bloodstream form of nifurtimox-resistant Trypanosoma brucei after 72 hrs by Alamar blue assay; type: functional, organism-based
Trypanosoma brucei [9] = assay: Antitrypanosomal activity against trypomastigote form of Trypanosoma brucei; type: functional, organism-based
Summary of the method: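 Bloodstream-form T. b. brucei strain 427 grown at 37°C in HMI9 with 10% fetal calf serum and 2.5 μg ml-1 G418; viability read by Alamar Blue after 72 h compound exposure. Four replicates, EC50 ± standard deviation and slope factor from curve fitting.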

| Compound | selectivity ratio [1] | EC50 (HeLa) [nM] | EC50 [2] [nM] | further results |
| --- | --- | --- | --- | --- |
| COc1cccc(NC(=O)c2ccc([N+](=O)[O-])o2)c1 | > 345 | > 20000 | 58.6 |  |
| CCOC(=O)c1cc(CC)sc1NC(=O)c1ccco1 |  | > 20000 | > 20000 |  |
| Nc1nc(N)nc(Nc2ccc([As]3SCC(CO)S3)cc2)n1 (stereo not given) [MELARSOPROL] |  |  |  | EC50 [3]: 7.8 nM |
| COc1ccc(NC(=O)c2ccc([N+](=O)[O-])o2)cc1C | > 525 | > 20000 | 38 |  |
| O=C(Nc1cccc(C(F)(F)F)c1)c1ccc([N+](=O)[O-])o1 | > 4450 | > 20000 | 4.69 | EC50 [3]: 9.4 nM |
| O=C(Nc1ccccc1)c1ccco1 |  | > 20000 | > 20000 |  |
| CCc1cc(C(N)=O)c(NC(=O)c2cccc([N+](=O)[O-])c2)s1 | > 8 | > 20000 | 2600 |  |
| O=C(NCc1ccccn1)c1ccc([N+](=O)[O-])o1 | > 68 | > 20000 | 291 |  |
| COc1ccc(NC(=O)c2ccc([N+](=O)[O-])o2)cc1C(F)(F)F | > 2560 | > 20000 | 7.8 |  |
| C=CCOc1ccc(NC(=O)c2ccc([N+](=O)[O-])o2)cc1C(F)(F)F | > 8330 | > 20000 | 2.4 | EC50 [3]: 2.9 nM; Ratio EC50 [4]: 1000; Ratio EC50 [5]: 3; Ratio EC50 [6]: 14; EC50 (Trypanosoma brucei [7]): 29.3 nM; EC50 (Trypanosoma brucei [8]): 7.8 nM |
| CCc1cc(C(N)=O)c(NC(=O)c2n[nH]cc2[N+](=O)[O-])s1 |  | > 20000 | > 300000 |  |
| COC(=O)c1ccc([N+](=O)[O-])o1 |  | > 20000 | 67000 |  |
| CCOC(=O)c1cc(CC)sc1NC(=O)c1ccc([N+](=O)[O-])o1 | > 640 | > 20000 | 31.3 | EC50 [3]: 44.2 nM; Ratio EC50 [4]: 100 |
| O=C(Nc1ccc(C(F)(F)F)cc1)c1ccc([N+](=O)[O-])o1 | > 158 | > 20000 | 126 | EC50 [3]: 159 nM |
| Cc1csc(N)c1C(N)=O |  | > 20000 | 65100 |  |
| CCc1cc(C(N)=O)c(NC(=O)c2ccc([N+](=O)[O-])o2)s1 | > 1160 | > 20000 | 17.3 | EC50 [3]: 23.1 nM |
| O=C(NNC(=O)c1ccc([N+](=O)[O-])o1)c1ccc2ccccc2c1 |  |  |  | EC50 (Trypanosoma brucei [9]): 130 nM |
| COC(=O)c1ccc(NC(=O)c2ccc([N+](=O)[O-])o2)cc1 | > 29 | > 20000 | 680 |  |
| O=C(NCc1ccccc1)c1ccc([N+](=O)[O-])o1 | > 732 | > 20000 | 27.3 |  |
| C=CCOc1ccc(N(CC=C)C(=O)c2ccc([N+](=O)[O-])o2)cc1C(F)(F)F | > 9 | > 20000 | 2200 |  |
| CCCCOC(=O)c1cc(CC)sc1NC(=O)c1ccc([N+](=O)[O-])o1 | > 625 | > 20000 | 32.6 |  |
| O=C(NCc1cccc(C(F)(F)F)c1)c1ccc([N+](=O)[O-])o1 | > 1150 | > 20000 | 17.4 |  |
| COc1cc(NC(=O)c2ccc([N+](=O)[O-])o2)cc(C(F)(F)F)c1 | > 752 | > 20000 | 26.6 |  |
| N=C(N)c1ccc(OCCCCCOc2ccc(C(=N)N)cc2)cc1 [PENTAMIDINE] |  |  |  | Ratio EC50 [5]: 2; EC50 (Trypanosoma brucei [7]): 1.1 nM |

| Compound | selectivity ratio [1] | EC50 (HeLa) [nM] | EC50 [2] [nM] | further results |
| --- | --- | --- | --- | --- |
| O=C(Nc1ccc(Cl)cc1)c1ccc([N+](=O)[O-])o1 | > 48 | > 20000 | 412 |  |
| CCc1cc(C(=O)O)c(NC(=O)c2ccc([N+](=O)[O-])o2)s1 |  | > 20000 | 959 |  |
| O=[N+]([O-])c1ccc(CNc2ccccc2)o1 |  | > 20000 | 113000 |  |
| O=C(NC1CCCCC1)c1ccc([N+](=O)[O-])o1 | > 86 | > 20000 | 231 |  |
| CCc1cc(C(N)=O)c(NC(=O)c2ccc([N+](=O)[O-])cc2)s1 |  | > 20000 | > 20000 |  |
| CCNC(=O)c1cc(CC)sc1NC(=O)c1ccc([N+](=O)[O-])o1 | > 136 | > 20000 | 147 | EC50 [3]: 202 nM |
| CCCCNC(=O)c1cc(CC)sc1NC(=O)c1ccc([N+](=O)[O-])o1 | > 60 | > 20000 | 336 |  |
| CCCCc1cc(C(=O)OCC)c(NC(=O)c2ccc([N+](=O)[O-])o2)s1 | > 160 | > 20000 | 125 |  |
| CCc1cc(C(N)=O)c(NCc2ccc([N+](=O)[O-])o2)s1 | > 4 | > 20000 | 5300 |  |
| O=C(Nc1cc(C(F)(F)F)cc(C(F)(F)F)c1)c1ccc([N+](=O)[O-])o1 | > 78 | > 10000 | 128 |  |
| CCc1cc(C(N)=O)c(N)s1 |  | > 20000 | 32600 |  |
| C=CCOc1ccc(NC(=O)c2ccc([N+](=O)[O-])o2)cc1 | > 258 | > 20000 | 7.73 |  |
| O=C(Nc1ccccc1)c1ccc([N+](=O)[O-])o1 | > 710 | > 20000 | 28.1 |  |
| CCc1cc(C(=O)NCCO)c(NC(=O)c2ccc([N+](=O)[O-])o2)s1 | > 253 | > 20000 | 79.6 |  |
| O=C(Nc1cccs1)c1ccc([N+](=O)[O-])o1 | > 322 | > 20000 | 62.6 |  |
| O=C(Nc1ccc(O)cc1)c1ccc([N+](=O)[O-])o1 | > 50 | > 20000 | 394 |  |
| CCc1cc(C(N)=O)c(NC(=O)c2ccccc2[N+](=O)[O-])s1 |  | > 20000 | 26100 |  |
| O=C(Nc1cccc(Br)c1)c1ccc([N+](=O)[O-])o1 | > 192 | > 20000 | 104 |  |
| CCc1cc(C(=O)OC)c(NC(=O)c2ccc([N+](=O)[O-])o2)s1 | > 950 | > 20000 | 21 |  |
| COc1ccc(NC(=O)c2ccc([N+](=O)[O-])o2)cc1 | > 261 | > 20000 | 76.5 |  |
| O=C(Nc1ccc(O)c(C(F)(F)F)c1)c1ccc([N+](=O)[O-])o1 | > 9 | > 20000 | 2200 |  |
| CC1CS(=O)(=O)CCN1/N=C/c1ccc([N+](=O)[O-])o1 (stereo not given) [NIFURTIMOX] | 38 | 91200 |  | EC50 [3]: 1710 nM; Ratio EC50 [6]: 3; EC50 (Trypanosoma brucei [7]): 7300 nM |
| CCOC(=O)c1ccsc1NC(=O)c1ccc([N+](=O)[O-])o1 | > 278 | > 20000 | 72.3 |  |
